Activity calls are given as the source filed them.

Data set [1] concerns Mus musculus. Nature of the data set: Anticonvulsant activity in CF-1 mouse model of maximal electroshock-induced seizure assessed as suppression of tonic hind limb extension at 110 mg/kg, ip measured at 1 hr post dose. Type of data set: functional, organism-based. The method in brief: (§1)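 Mice dosed i.p. and given maximal electroshock at 50 mA. Read-out is protection, reported as number protected / number tested at 0.25, 0.5, 1 and 4 h after dosing.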
For orientation: Protection in the maximal electroshock model is a classic sign of anticonvulsant action.

The test system of data set [2] is Mus musculus. Kind of data set: Anticonvulsant activity in CF-1 mouse model of maximal electroshock-induced seizure assessed as suppression of tonic hind limb extension at 110 mg/kg, ip measured at 4 hrs post dose. Type of data set: functional, organism-based. An outline of the steps:
as §1

Data set [3] concerns Mus musculus. Nature of the data set: Anticonvulsant activity in CF-1 mouse assessed as protection against 44 mA current-induced seizure at 120 mg/kg, ip after 15 mins by 6 Hz psychomotor test. Type of data set: functional, organism-based. The method in brief: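 Mice dosed i.p. (30, 100, 300 mg/kg; one line at 120 mg/kg read at 15 min). Corneal stimulation at 6 Hz, 44 mA for 3 s from a constant-current device induces a psychomotor seizure with stunned posture, forelimb automatisms, clonus, vibrissae twitching and Straub tail. Scored as number of animals protected / number tested (4 per group) at 0.5 and 2 h.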

A short description of data set [4]: Protection index, ratio of TD50 for neurotoxicity in po dosed Sprague-Dawley rat to ED50 for anticonvulsant activity in Sprague-Dawley rat model of maximal electroshock-induced seizure. Type of data set: toxicity, organism-based. To be noted: in vivo, read-out: Ratio TD50/ED50. The method in brief:
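The rat p.o. protective index is TD50 (rotarod) / ED50 (MES, 150 mA). Both values were calculated by probit analysis.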

A short description of data set [5]: Neurotoxicity in Sprague-Dawley rat at 30 mg/kg, ip measured after 0.5 hrs by rotarod test. It counts as toxicity, organism-based. To be noted: in vivo. An outline of the steps: (§2)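 Rat neurotoxicity after i.p. or p.o. dosing was scored as animals impaired / animals tested at each time point. For p.o. dosing, TD50 was obtained by probit analysis.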
Background: In the rotarod test animals must keep their balance on a rotating rod.

Data set [6] in a line: Neurotoxicity in Sprague-Dawley rat at 300 mg/kg, ip measured after 1 hr by rotarod test. Type of data set: toxicity, organism-based. To be noted: in vivo. An outline of the steps: as §2
Data set [7] has as its system Rattus norvegicus. Kind of data set: Anticonvulsant activity in hippocampal kindling Sprague-Dawley rat model assessed as after discharge time at 50 mg/kg, ip administered as single dose measured after 75 mins. Type of data set: functional. An outline of the steps:
(§3)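 Rats implanted with a hippocampal electrode and kindled with suprathreshold trains (200 µA, 10 s, 50 Hz) every 30 min for 6 h on alternate days until fully kindled. One week later they received a single i.p. dose. Seizure score (Racine scale) and afterdischarge duration were recorded at 0–135 min and compared with the control stimulus given 15 min before dosing; each animal served as its own control. Values are mean ± SEM.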

The subject of data set [8] is Rattus norvegicus. Kind of data set: Anticonvulsant activity in hippocampal kindling Sprague-Dawley rat model assessed as after discharge time at 50 mg/kg, ip administered as single dose measured after 105 mins. It counts as functional. The method in brief:
as §3

Another data set has as its system Astrocyte. Kind of data set: Cytotoxicity against human astrocytes at 10 to 200 uM after 24 hrs by MTT assay. It counts as cell-based. The method in brief:
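Human astrocytes derived from iPSCs via neural stem cells (7 days neural induction, then 17 days in astrocyte growth medium; GFAP-confirmed). Cells seeded at 1×10^4 per well in 1% FBS medium the day before, then exposed to 10–200 µM for 24 h with vehicle controls. MTT added for 4 h at 37 °C, formazan dissolved, OD read at 570 nm.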
(In general: Formazan colour is commonly taken as a measure of viable cells.)

Regarding `Cc1cccc(C)c1OCC(=O)N[C@H](C)CO`, the outcome in the data set with Mus musculus [1] and in the data set on Mus musculus [2] was inactive. Also, in the data set on Mus musculus [3], the result was Active. In addition, in data set [4], the selectivity ratio was more than 41.6. For the same compound, the figures for the Activity result (in data set [5]; in data set [6]; in the data set with Astrocyte) were “Non-Toxic”, “Toxic” and “Non-Toxic”, respectively. Besides, the Time in the data set on Rattus norvegicus [7] is given as 75 s; in the data set with Rattus norvegicus [8], 77 s.

The record behind these values is ChEMBL document CHEMBL4368872, “Synthesis and anticonvulsant activity of phenoxyacetyl derivatives of amines, including aminoalkanols and amino acids” (Medchemcomm, 2018).
